Key:
[1] = Oral bioavailability in Sprague-Dawley rat at 5 mg/kg; type: ADME, organism-based; details: in vivo; for bioavailability: Sprague-Dawley
Method in brief: (§1)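 Male Sprague Dawley rats, 3 animals per dosing route, mean values. iv dose 2 mg/kg as a solution in DMSO; po dose 5 mg/kg in 1% Tween 80, 2% HPMC, 97% water/methanesulfonic acid pH 2.2.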

[2] = Intrinsic clearance in human liver microsomes at 1 uM after 30 mins by LC-MS HRMS analysis; type: ADME; details: read-out: CLH
[3] = Volume of distribution at steady state in Sprague-Dawley rat at 2 mg/kg, iv; type: ADME, organism-based; details: in vivo, read-out: Vdss; method in brief: as §1
[4] = Intrinsic clearance in rat liver microsomes at 1 uM after 30 mins by LC-MS HRMS analysis; type: ADME; details: read-out: CLH
[5] = Clearance in Sprague-Dawley rat at 2 mg/kg, iv; type: ADME, organism-based; details: in vivo; for clearance: Sprague-Dawley; method in brief: as §1
[6] = Mean residence time in Sprague-Dawley rat at 2 mg/kg, iv; type: ADME, organism-based; details: in vivo; method in brief: as §1
[7] = target: Voltage-gated inwardly rectifying potassium channel KCNH2 (Homo sapiens, UniProt Q12809); test: Inhibition of radiolabeled dofetilide binding to human ERG expressed in HEK293 cells
[8] = AUC (0 to infinity) in Sprague-Dawley rat at 5 mg/kg, po; type: ADME, organism-based; set-up: dose 5 mg/kg, route oral, time infinity; details: in vivo; for AUC(0-inf): Sprague-Dawley; method in brief: as §1
[9] = target: Serine/threonine-protein kinase PIM (Homo sapiens, UniProt P11309+Q9P1W9+Q86V86); test: Inhibition of Pim1/2 in human KMS-12 cells assessed as decrease in BAD phosphorylation at Ser112 by Western blot method; type: cell-based
[10] = target: Serine/threonine-protein kinase pim-2 (Homo sapiens, UniProt Q9P1W9); test: Inhibition of recombinant Pim2 (unknown origin) by electrochemiluminescence assay
[11] = target: Serine/threonine-protein kinase pim-1 (Homo sapiens, UniProt P11309); test: Inhibition of recombinant Pim1 (unknown origin) by electrochemiluminescence assay
[12] = Clearance in Sprague-Dawley rat at 2 mg/kg, iv relative to liver blood flow; type: ADME, organism-based; details: in vivo; method in brief: as §1

Sequence of Serine/threonine-protein kinase pim-1 (P11309 whole entry): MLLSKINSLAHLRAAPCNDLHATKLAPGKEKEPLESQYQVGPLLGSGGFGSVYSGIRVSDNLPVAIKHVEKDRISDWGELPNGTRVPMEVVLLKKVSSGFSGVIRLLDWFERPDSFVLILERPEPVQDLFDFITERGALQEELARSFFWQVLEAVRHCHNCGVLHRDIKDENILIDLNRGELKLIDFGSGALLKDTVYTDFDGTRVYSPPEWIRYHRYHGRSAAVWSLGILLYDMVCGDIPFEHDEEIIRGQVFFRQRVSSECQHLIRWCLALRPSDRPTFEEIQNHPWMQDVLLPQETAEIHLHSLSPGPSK
Sequence of Serine/threonine-protein kinase pim-2 (Q9P1W9 whole entry): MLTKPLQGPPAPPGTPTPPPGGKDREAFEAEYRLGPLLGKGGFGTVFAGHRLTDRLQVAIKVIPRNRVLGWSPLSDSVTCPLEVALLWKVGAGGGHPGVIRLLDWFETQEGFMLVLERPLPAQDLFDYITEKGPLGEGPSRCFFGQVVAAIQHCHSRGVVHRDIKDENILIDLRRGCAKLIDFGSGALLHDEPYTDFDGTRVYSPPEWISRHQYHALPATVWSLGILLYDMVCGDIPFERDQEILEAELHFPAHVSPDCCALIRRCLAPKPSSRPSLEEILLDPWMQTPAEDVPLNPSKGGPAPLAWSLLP
Sequence of Voltage-gated inwardly rectifying potassium channel KCNH2 (Q12809 whole entry): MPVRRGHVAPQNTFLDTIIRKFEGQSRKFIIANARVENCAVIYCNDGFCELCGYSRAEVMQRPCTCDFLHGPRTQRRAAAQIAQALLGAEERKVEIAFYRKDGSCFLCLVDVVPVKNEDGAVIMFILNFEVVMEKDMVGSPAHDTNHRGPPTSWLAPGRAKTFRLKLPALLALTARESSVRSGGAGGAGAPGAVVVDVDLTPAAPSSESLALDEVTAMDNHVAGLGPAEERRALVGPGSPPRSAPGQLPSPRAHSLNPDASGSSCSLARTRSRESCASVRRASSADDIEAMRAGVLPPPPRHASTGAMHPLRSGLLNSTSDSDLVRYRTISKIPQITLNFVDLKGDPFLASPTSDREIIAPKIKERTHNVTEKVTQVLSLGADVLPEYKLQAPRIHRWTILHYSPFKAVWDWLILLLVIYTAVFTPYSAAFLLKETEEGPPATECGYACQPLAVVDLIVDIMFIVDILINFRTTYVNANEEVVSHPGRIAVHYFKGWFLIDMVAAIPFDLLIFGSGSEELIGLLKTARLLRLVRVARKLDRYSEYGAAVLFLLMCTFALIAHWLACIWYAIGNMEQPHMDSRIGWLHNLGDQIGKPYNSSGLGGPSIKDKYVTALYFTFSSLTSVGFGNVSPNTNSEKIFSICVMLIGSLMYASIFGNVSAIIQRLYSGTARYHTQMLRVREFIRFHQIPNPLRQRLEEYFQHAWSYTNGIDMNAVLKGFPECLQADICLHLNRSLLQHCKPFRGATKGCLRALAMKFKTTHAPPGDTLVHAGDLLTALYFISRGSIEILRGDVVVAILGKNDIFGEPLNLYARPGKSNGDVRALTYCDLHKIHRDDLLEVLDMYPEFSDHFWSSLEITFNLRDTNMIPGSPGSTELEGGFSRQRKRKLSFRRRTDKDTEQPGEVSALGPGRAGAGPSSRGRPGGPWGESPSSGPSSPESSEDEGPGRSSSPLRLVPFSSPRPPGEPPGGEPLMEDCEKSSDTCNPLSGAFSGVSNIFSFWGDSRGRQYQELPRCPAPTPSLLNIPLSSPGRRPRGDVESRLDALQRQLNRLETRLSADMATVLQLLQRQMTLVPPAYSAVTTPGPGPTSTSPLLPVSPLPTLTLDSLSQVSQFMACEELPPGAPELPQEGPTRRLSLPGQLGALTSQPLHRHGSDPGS

microsomal CLint at 1 µM [2] | microsomal CLint at 1 µM [4] | IC50 [9] | IC50 [11] | Compound | further results
203 µL/min/mg | > 399 µL/min/mg |  |  | C[C@@H]1CC[C@H](N)CN1c1ccncc1Nc1ncc2ccc(-c3c(F)cccc3F)nn12 | bioavailability [1]: 141%; Vd [3]: 21.7 L/kg; clearance [5]: 91.7 mL/min/kg; MRT [6]: 4 h; IC50 [7]: 19700 nM; AUC(0-inf) [8]: 3.3 µM·h
28 µL/min/mg | 110 µL/min/mg | > 15800 nM |  | N[C@H]1CCCN(c2ncncc2Nc2ncc3ccc(-c4c(F)cccc4F)nn23)C1 | 
27 µL/min/mg | 54 µL/min/mg | 602 nM |  | N[C@H]1CCCN(c2ccncc2Nc2ncc3ccc(-c4nccs4)nn23)C1 | IC50 [10]: 2.9 nM
48 µL/min/mg | 120 µL/min/mg | 1536 nM | 0.23 nM | N[C@H]1CCCN(c2ccncc2Nc2ncc3ccc(-c4ccccc4F)nn23)C1 | IC50 [10]: 1.6 nM
90 µL/min/mg | 280 µL/min/mg |  |  | N[C@@H]1CCCN(c2ccncc2Nc2ncc3ccc(-c4c(F)cccc4F)nn23)C1 | 
66 µL/min/mg | 185 µL/min/mg |  |  | CN[C@H]1CCCN(c2ccncc2Nc2ncc3ccc(-c4c(F)cccc4F)nn23)C1 | 
34 µL/min/mg | 39 µL/min/mg | 6599 nM | 0.23 nM | N[C@H]1CCCN(c2ccncc2Nc2ncc3ccc(-c4cccnc4F)nn23)C1 | 
111 µL/min/mg | 347 µL/min/mg |  |  | C[C@H]1C[C@H](N)CN(c2ccncc2Nc2ncc3ccc(-c4c(F)cccc4F)nn23)C1 | 
91 µL/min/mg | 311 µL/min/mg |  |  | C[C@]1(N)CCCN(c2ccncc2Nc2ncc3ccc(-c4c(F)cccc4F)nn23)C1 (racemic) | 
 |  |  | 65 nM | N[C@H]1CCCN(c2ccnc(NC(=O)c3c[nH]c4ccc(-c5ccccc5F)nc34)c2)C1 | IC50 [10]: 314 nM
67 µL/min/mg | 61 µL/min/mg |  |  | N[C@H]1CCCN(c2cnccc2Nc2ncc3ccc(-c4c(F)cccc4F)nn23)C1 | 
82 µL/min/mg | 63 µL/min/mg | 3440 nM |  | N[C@H]1CCCN(c2ccccc2Nc2ncc3ccc(-c4c(F)cccc4F)nn23)C1 | 
31 µL/min/mg | 132 µL/min/mg | 1761 nM | 0.38 nM | N[C@H]1CCCN(c2ccncc2Nc2ncc3ccc(-c4ccc(F)cc4F)nn23)C1 | IC50 [10]: 3.1 nM
399 µL/min/mg | > 399 µL/min/mg |  |  | Fc1cccc(F)c1-c1ccc2cnc(Nc3cnccc3N3CCCCC3)n2n1 | 
< 10 µL/min/mg | < 10 µL/min/mg | 1760 nM |  | N[C@H]1CCCN(c2ccncc2Nc2ncc3ccc(-c4ccccn4)nn23)C1 | 
443 µL/min/mg | > 399 µL/min/mg |  |  | N[C@@H]1CN(c2ccncc2Nc2ncc3ccc(-c4c(F)cccc4F)nn23)CC[C@H]1F | 
100 µL/min/mg | 260 µL/min/mg | 5007 nM | 1.8 nM | N[C@H]1CCCN(c2ccncc2Nc2ncc3ccc(-c4ccc(Cl)cc4Cl)nn23)C1 | 
 | 312 µL/min/mg |  |  | C[C@H]1[C@@H](N)CCCN1c1ccncc1Nc1ncc2ccc(-c3c(F)cccc3F)nn12 | 
472 µL/min/mg | > 399 µL/min/mg | 4807 nM | 2.9 nM | O[C@H]1CCCN(c2ccncc2Nc2ncc3ccc(-c4c(F)cccc4F)nn23)C1 | 
71 µL/min/mg | 194 µL/min/mg |  |  | C[C@@H]1CC[C@H](N)CN1c1ccncc1Nc1ncc2ccc(-c3cccc(F)n3)nn12 | 
< 10 µL/min/mg | 106 µL/min/mg | 5120 nM | 3.7 nM | N[C@H]1CCC[C@@H](c2ccncc2Nc2ncc3ccc(-c4c(F)cccc4F)nn23)C1 (racemic) | 
18 µL/min/mg | 27 µL/min/mg |  |  | N[C@H]1CCCN(c2ccncc2Nc2ncc3ccc(Cl)nn23)C1 | 
36 µL/min/mg | 40 µL/min/mg |  |  | N[C@H]1CCCN(c2ccncc2Nc2ncc3ccc(-c4ncccc4F)nn23)C1 | bioavailability [1]: 28%; CL [12]: 21%; Vd [3]: 3.3 L/kg; clearance [5]: 11.7 mL/min/kg; MRT [6]: 4.1 h; AUC(0-inf) [8]: 7.3 µM·h
51 µL/min/mg | 143 µL/min/mg | 983 nM | 0.78 nM | N[C@H]1C[C@@H](F)CN(c2ccncc2Nc2ncc3ccc(-c4c(F)cccc4F)nn23)C1 | 
80 µL/min/mg | 477 µL/min/mg |  |  | C[C@H]1CC[C@H](N)CN1c1ccncc1Nc1ncc2ccc(-c3c(F)cccc3F)nn12 | 
15 µL/min/mg | < 14 µL/min/mg |  |  | N[C@H]1CCN(c2ccncc2Nc2ncc3ccc(-c4c(F)cccc4F)nn23)C1 | 
79 µL/min/mg | 344 µL/min/mg |  |  | C[C@@H]1[C@@H](N)CCCN1c1ccncc1Nc1ncc2ccc(-c3c(F)cccc3F)nn12 | 
28 µL/min/mg | 167 µL/min/mg |  | 56 nM | N[C@H]1CCCN(c2sncc2Nc2ncc3ccc(-c4c(F)cccc4F)nn23)C1 | IC50 [10]: 148 nM
33 µL/min/mg | 91 µL/min/mg |  |  | C[C@@H]1C[C@H](N)CN(c2ccncc2Nc2ncc3ccc(-c4ncccc4F)nn23)C1 | bioavailability [1]: 60%; Vd [3]: 6.7 L/kg; clearance [5]: 26.7 mL/min/kg; MRT [6]: 4.3 h; AUC(0-inf) [8]: 3.2 µM·h
90 µL/min/mg | 122 µL/min/mg | 2668 nM |  | N[C@H]1CCCN(c2ccncc2Nc2ncc3ccc(-c4ccccc4Cl)nn23)C1 | IC50 [10]: 3.4 nM

Compound | microsomal CLint at 1 µM [2] | microsomal CLint at 1 µM [4] | IC50 [9] | IC50 [11] | further results
C[C@@H]1CCN(c2ccncc2Nc2ncc3ccc(-c4c(F)cccc4F)nn23)C[C@H]1N | 71 µL/min/mg | 219 µL/min/mg | 212 nM | 0.035 nM | IC50 [10]: 0.18 nM
N[C@H]1CCCN(c2ccncc2Nc2ncc3ccc(-c4c(F)cccc4F)nn23)C1 | 66 µL/min/mg | 130 µL/min/mg | 403 nM | 0.07 to 0.1 nM | F [1]: 16%; CL [12]: 40%; Vd [3]: 7.9 L/kg; CL [5]: 23.3 mL/min/kg; MRT [6]: 5.6 h; AUC [8]: 3.7 µM·h
C[C@H]1CCN(c2ccncc2Nc2ncc3ccc(-c4c(F)cccc4F)nn23)C[C@H]1N | 130 µL/min/mg | > 399 µL/min/mg | 2982 nM | 0.26 nM | 

Reference: ChEMBL document CHEMBL3864151, “Discovery of imidazopyridazines as potent Pim-1/2 kinase inhibitors” (Bioorg Med Chem Lett, 2016)
